Results as given in ChEMBL document CHEMBL5712917, “G9a regulates tumorigenicity and stemness through genome-wide DNA methylation reprogramming in non-small cell lung cancer” (Clin Epigenetics, 2020).
Activity calls are given as the source filed them.

How the values were obtained:
LCSC-2 [1] = experiment: Antitumor activity against human LCSC-2 cells assessed as increase in ROBO1 expression by Western blot analysis; assay type: functional, cell-based
Method in brief: (§1)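 Western blot on TICs exposed to G9A inhibitor. Cells lysed in 2X SDS buffer; 10 μl lysate or 20 μg protein run on 4–12% SDS-PAGE, transferred to PVDF, blocked in 5% non-fat milk/TBST, then probed with primary and secondary antibodies against each target protein.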

LCSC-4 [2] = experiment: Antitumor activity against human LCSC-4 cells xenografted in NOD-SCID mouse assessed as increase in SP5 expression at 10 mg/kg, ip administered for 8 weeks by immunohistochemical staining assay; assay type: functional, organism-based
Method in brief: (§2)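 NOD-SCID mice given 100,000 single cells from dissociated wild-type TIC spheres subcutaneously. Established tumors split into vehicle or 10 mg/kg inhibitor groups, dosed intraperitoneally for 8 weeks. Tumor size measured weekly and tumor weight taken at euthanasia. Tumors fixed in 10% formaldehyde and stained by IHC (×20) for G9A, H3K9Me2, FOXP1 and SP5; t test.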

LCSC-2 [3] = experiment: Antitumor activity against human LCSC-2 cells assessed as increase in DPP4 expression by Western blot analysis; assay type: functional, cell-based; method in brief: as §1
LCSC-2 [4] = experiment: Antitumor activity against human LCSC-2 cells assessed as decrease in tumor sphere formation at 10 uM for 72 hrs; assay type: functional, cell-based
Method in brief: (§3)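 Single cells from accutase-dissociated tumorspheres, 50,000–100,000 per well, grown in serum-free sphere medium (B-27, EGF, FGF, heparin). Exposed to 10 μM inhibitor at 37 °C for 72 h, then imaged. Sphere-forming capacity was scored by sphere size, and treated cells were compared with control by t test.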

LCSC-2 (human) [5] = experiment: Antitumor activity against human LCSC-2 cells xenografted in NOD-SCID mouse assessed as decrease in H3K9Me2 expression at 10 mg/kg, ip administered for 8 weeks by immunohistochemical staining assay
LCSC-2 (human) [6] = experiment: Antitumor activity against human LCSC-2 cells xenografted in NOD-SCID mouse assessed as increase in SP5 expression at 10 mg/kg, ip administered for 8 weeks by immunohistochemical staining assay
LCSC-2 (human) [7] = experiment: Antitumor activity against human LCSC-2 cells xenografted in NOD-SCID mouse assessed as increase in FOXP1 expression at 10 mg/kg, ip administered for 8 weeks by immunohistochemical staining assay
LCSC-4 [8] = experiment: Antitumor activity against human LCSC-4 cells assessed as increase in SP5 expression by Western blot analysis; assay type: functional, cell-based; method in brief: as §1
LCSC-4 [9] = experiment: Antitumor activity against human LCSC-4 cells assessed as increase in DPP4 expression by Western blot analysis; assay type: functional, cell-based; method in brief: as §1
LCSC-4 [10] = experiment: Antitumor activity against human LCSC-4 cell assessed as decrease in cell proliferation at 10 uM for 72 hrs by CCK-8 assay; assay type: functional, cell-based
Method in brief: (§4)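 TIC spheres dissociated to single cells with accutase and grown in serum-free DMEM/F12 with B-27, 25 ng/ml EGF, 25 ng/ml FGF and heparin. Cells were treated with 10 μM inhibitor at 37 °C for 72 h in 96-well format. CCK-8 solution was then added for 1–4 h and absorbance read at 450 nm. Groups compared against control by t test.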

LCSC-4 [11] = experiment: Antitumor activity against human LCSC-4 cells xenografted in NOD-SCID mouse assessed as decrease in G9a expression at 10 mg/kg, ip administered for 8 weeks by immunohistochemical staining assay; assay type: functional, organism-based; method in brief: as §2
LCSC-2 (human) [12] = experiment: Antitumor activity against human LCSC-2 cells xenografted in NOD-SCID mouse assessed as suppression of tumor volume at 10 mg/kg, ip administered for 8 weeks
LCSC-4 [13] = experiment: Antitumor activity against human LCSC-4 cells xenografted in NOD-SCID mouse assessed as increase in FOXP1 expression at 10 mg/kg, ip administered for 8 weeks by immunohistochemical staining assay; assay type: functional, organism-based; method in brief: as §2
LCSC-2 [14] = experiment: Antitumor activity against human LCSC-2 cells assessed as decrease in cell proliferation at 10 uM for 72 hrs by CCK-8 assay; assay type: functional, cell-based; method in brief: as §4
LCSC-4 [15] = experiment: Antitumor activity against human LCSC-4 cells assessed as increase in STAMBPL1 expression by Western blot analysis; assay type: functional, cell-based; method in brief: as §1
LCSC-2 [16] = experiment: Antitumor activity against human LCSC-2 cells assessed as increase in STAMBPL1 expression by Western blot analysis; assay type: functional, cell-based; method in brief: as §1
LCSC-4 [17] = experiment: Antitumor activity against human LCSC-4 cells assessed as increase in ROBO1 expression by Western blot analysis; assay type: functional, cell-based; method in brief: as §1
LCSC-2 [18] = experiment: Antitumor activity against human LCSC-2 cells assessed as increase in CDYL2 expression by Western blot analysis; assay type: functional, cell-based; method in brief: as §1
LCSC-1 [19] = experiment: Antitumor activity against human LCSC-1 cells assessed as decrease in cell proliferation at 10 uM for 72 hrs by CCK-8 assay; assay type: functional, cell-based; method in brief: as §4
LCSC-4 [20] = experiment: Antitumor activity against human LCSC-4 cells assessed as decrease in tumor sphere formation at 10 uM for 72 hrs; assay type: functional, cell-based; method in brief: as §3
LCSC-4 [21] = experiment: Antitumor activity against human LCSC-4 cells assessed as increase in CDYL2 expression by Western blot analysis; assay type: functional, cell-based; method in brief: as §1
LCSC-4 [22] = experiment: Antitumor activity against human LCSC-4 cells assessed as increase in FOXP1 expression by Western blot analysis; assay type: functional, cell-based; method in brief: as §1
LCSC-1 [23] = experiment: Antitumor activity against human LCSC-1 cells assessed as decrease in tumor sphere formation at 10 uM for 72 hrs; assay type: functional, cell-based; method in brief: as §3
LCSC-4 [24] = experiment: Antitumor activity against human LCSC-4 cells xenografted in NOD-SCID mouse assessed as suppression of tumor volume at 10 mg/kg, ip administered for 8 weeks; assay type: functional, organism-based; method in brief: as §2
LCSC-2 [25] = experiment: Antitumor activity against human LCSC-2 cells assessed as increase in FOXP1 expression by Western blot analysis; assay type: functional, cell-based; method in brief: as §1
LCSC-2 (human) [26] = experiment: Antitumor activity against human LCSC-2 cells xenografted in NOD-SCID mouse assessed as decrease in G9a expression at 10 mg/kg, ip administered for 8 weeks by immunohistochemical staining assay
LCSC-2 [27] = experiment: Antitumor activity against human LCSC-2 cells assessed as increase in SP5 expression by Western blot analysis; assay type: functional, cell-based; method in brief: as §1
LCSC-4 [28] = experiment: Antitumor activity against human LCSC-4 cells xenografted in NOD-SCID mouse assessed as decrease in H3K9Me2 expression at 10 mg/kg, ip administered for 8 weeks by immunohistochemical staining assay; assay type: functional, organism-based; method in brief: as §2

Measured: Activity

COc1cc2c(NC3CCN(C(C)C)CC3)nc(N3CCC(F)(F)CC3)nc2cc1OCCCN1CCCC1
active: all assays above
